In ChEMBL document CHEMBL1134672, “Design and synthesis of 4-substituted benzamides as potent, selective, and orally bioavailable I(Ks) blockers” (J Med Chem, 2001):

Columns and labels:
[1] = target: T1, Potassium voltage-gated channel subfamily KQT member 1 (Cavia porcellus, UniProt O70344); experiment: Molar concentration required to inhibit 50% of the activating delayed-rectifier K+ current in isolated guinea pig ventricular myocytes
T1 sequence (O70344 whole entry): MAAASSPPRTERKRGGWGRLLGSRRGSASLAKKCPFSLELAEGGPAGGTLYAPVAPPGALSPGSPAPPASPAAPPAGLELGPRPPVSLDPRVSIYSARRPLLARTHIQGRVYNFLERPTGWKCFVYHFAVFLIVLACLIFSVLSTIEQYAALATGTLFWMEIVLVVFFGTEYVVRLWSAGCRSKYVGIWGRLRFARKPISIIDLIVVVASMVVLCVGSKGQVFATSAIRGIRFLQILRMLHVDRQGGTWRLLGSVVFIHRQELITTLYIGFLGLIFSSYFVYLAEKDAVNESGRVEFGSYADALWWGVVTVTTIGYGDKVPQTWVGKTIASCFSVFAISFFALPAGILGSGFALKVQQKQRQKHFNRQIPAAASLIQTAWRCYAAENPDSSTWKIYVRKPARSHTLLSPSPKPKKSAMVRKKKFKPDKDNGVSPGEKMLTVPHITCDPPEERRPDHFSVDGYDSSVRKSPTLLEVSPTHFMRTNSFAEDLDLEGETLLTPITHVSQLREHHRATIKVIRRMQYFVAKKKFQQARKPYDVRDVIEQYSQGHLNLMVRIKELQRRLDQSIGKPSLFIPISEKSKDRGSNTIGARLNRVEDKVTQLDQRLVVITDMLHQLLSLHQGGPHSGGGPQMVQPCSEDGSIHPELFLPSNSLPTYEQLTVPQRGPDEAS
Method in brief: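 Native IKs recorded by voltage clamp in isolated guinea pig ventricular myocytes, with ionic solutions and voltage protocol designed to isolate IKs from other currents.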

[2] = Compound was evaluated for half life period when administered intravenously; format: ADME, organism-based; settings: in vivo, iv
Method in brief: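 Half-life was determined in rats after intravenous administration.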

[3] = Bioavailability in rat; format: ADME, organism-based; settings: in vivo
Method in brief: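 Rats were dosed orally and screened for plasma drug levels. Compounds reaching plasma concentrations of >75 nM were then tested individually for oral bioavailability by standard methods.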

| SMILES | IC50 [1] [µM] | half-life [2] [h] | bioavailability [3] [%] |
| --- | --- | --- | --- |
| CC1(C)CCCC1CNC(=O)c1ccc(-c2nc(CC3CC3)no2)cc1 (single isomer, unassigned; form 2) | 0.018 |  |  |
| CCCCCCOc1ccc(C(=O)NCC2CCCCC2(C)C)cc1 (stereo in doubt; 13(A)) | 1.4 |  |  |
| CC(C)(C)CCNC(=O)c1ccc(-n2ccc3ccccc32)cc1 | 0.26 |  |  |
| Cc1noc(-c2ccc(C(=O)NCC3CCCC3(C)C)cc2)n1 (stereo in doubt; 21(A)) | 0.22 |  |  |
| CCCCCCOc1ccc(C(=O)NCC2CCCC(C)(C)C2)cc1 (stereo unspecified) | 0.37 |  |  |
| CCCCCCOc1ccc(C(=O)NC2CCC(C)(C)C2)cc1 (stereo unspecified) | 0.36 |  |  |
| CC1(C)CCCC1CNC(=O)c1ccc(-c2noc(CCC(F)(F)F)n2)cc1 (single isomer, unassigned; form 1) | 0.027 |  |  |
| CCCCCCOc1ccc(C(=O)NC2CCCC2(C)C)cc1 (stereo unspecified) | > 30 |  |  |
| CC1(C)CCCC1CNC(=O)c1ccc(-c2noc(CCC(F)(F)F)n2)cc1 (single isomer, unassigned; form 2) | 0.04 | 3.2 | 23 |
| CCCCCCOc1ccc(C(=O)NCC2CCCC2(C)C)cc1 (single isomer, unassigned; form 2) | 0.16 |  |  |
| CCCCc1noc(-c2ccc(C(=O)NCCC(C)(C)C)cc2)n1 | 0.023 |  |  |
| CCCCCCOc1ccc(C(=O)NCCN(CC)CC)cc1 | 3.5 |  |  |
| CC1(C)CCCC1CNC(=O)c1ccc(-c2nc(CC3CC3)no2)cc1 (single isomer, unassigned; form 1) | 0.023 |  |  |
| CC(C)(C)CCNC(=O)c1ccc(-c2ccccc2)cc1 | 0.54 |  |  |
| CCCc1noc(-c2ccc(C(=O)NCC3CCCC3(C)C)cc2)n1 (single isomer, unassigned; form 2) | 0.01 |  |  |
| CCN(CC)C(=O)COc1ccc(C(C)(C)CC(C)(C)C)cc1 | 5 |  |  |
| CCCCCCOc1ccc(C(=O)NCC2CCCC2(C)C)cc1 (single isomer, unassigned; form 1) | 0.71 |  |  |
| CCCCc1noc(-c2ccc(C(=O)NC[C@@H]3CCCC3(C)C)cc2)n1 | 0.009 |  |  |
| CCCc1noc(-c2ccc(C(=O)NCC3CCCC3(C)C)cc2)n1 (single isomer, unassigned; form 1) | 0.027 |  |  |
| CCCCCCOc1ccc(C(=O)NCCC(C)(C)C)cc1 | 0.25 |  |  |
| CCCCCCOc1ccc(C(=O)NCC2CCCCC2(C)C)cc1 (stereo in doubt; 13(B)) | > 3 |  |  |
| Cc1noc(-c2ccc(C(=O)NCC3CCCC3(C)C)cc2)n1 (stereo in doubt; 21(B)) | 0.58 |  |  |
| CCCCCCOc1ccc(C(=O)CCN2CCCCC2)cc1 | 4 |  |  |
| CCCCCCOc1ccc(C(=O)N2CCC(C(C)(C)C)C2)cc1 (stereo unspecified) | > 3 |  |  |
| CCCCc1noc(-c2ccc(C(=O)NC[C@H]3CCCC3(C)C)cc2)n1 | 0.002 | 4.2 | < 1 |
| CN1C(=O)[C@H](NC(=O)/C=C/c2ccc(Cl)cc2Cl)N=C(c2ccccc2)c2ccccc21 | 0.031 |  |  |
| CC(C)(C)CCNC(=O)c1ccc(-c2nc(-c3ccccc3)no2)cc1 | 0.13 |  |  |
